Test results: PMC8745002 (European journal of immunology, 2021)

Assays:
[1] = cited from earlier work
BCL6 = details: cited from earlier work
SRBC-vaccinated mice [2] = experiment: Mouse pan IgG and IgM ELISA; format: in vivo, C57/BL6 mice; details: 11 days after vaccination
Method in brief: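 Male C57/BL6 mice, 8–12 weeks old, given 100 µL 10% SRBC i.p. on day 0. From 3 days later, 8-day course of test compound (100 µL vehicle, once or three times daily, 5 h apart) or vehicle on the same schedule. Plasma collected at CO2 euthanasia on day 11. Total IgG and IgM measured by commercial ELISA kit per manufacturer. Welch test.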

SRBC-vaccinated mice [3] = experiment: SRBC-specific IgM and IgG1 detection in plasma by flow cytometry; format: in vivo, C57/BL6 mice; details: mice receiving FX1 (80 mg/kg once daily)
Method in brief: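 Plasma taken on day 11 from SRBC-vaccinated (100 µL 10% i.p.) male C57/BL6 mice given compound or vehicle (100 µL) from day 3, diluted 1:5 in PBS. 5 µL incubated with 20 µL 2% SRBC for 5 min, then 20 min with fluorescent anti-mouse IgM or IgG1. Washed, fixed in 1% PFA, read by flow with isotype controls. MFI normalised to unvaccinated-mouse plasma, as fold change.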

rhesus macaque = details: FX1 treatment; cited from earlier work
[4] = In vitro plasma stability assay, mouse plasma; format: in vitro ADME; details: 37 °C, comparison in words
SRBC-vaccinated mice [5] = experiment: SRBC vaccination mouse model, flow cytometry of splenic cells; format: in vivo, C57/BL6 mice; details: FX1 80 mg/kg once daily, 8-day course; spleen, day 11
Method in brief: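 Male C57/BL6 mice, 8–12 weeks old, given 100 µL 10% SRBC i.p. on day 0. Compound dosed in 100 µL vehicle from day 3; vehicle controls matched. Spleens taken on day 11 and meshed through a 70 µm strainer. Cells spun 2000 rpm for 10 min, washed in PBS with 2% FBS. Two million mononuclear cells stained for surface and intracellular markers, analysed on a 4-laser LSRII.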

[6] = In vitro plasma stability assay, human plasma; format: in vitro ADME; details: 37 °C
Method in brief: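 Compound in DMSO, diluted to a 0.1 mM working solution in DMSO:water (1:1, v/v). Mouse, rat or human plasma thawed and pre-warmed at 37 °C, then mixed 100:1 (plasma:working solution). Incubated at 37 °C, 5% CO2, shaking at 200 rpm. Half-life determined from this plasma incubation.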

With O=C(O)CCN1C(=O)/C(=C2/C(=O)Nc3ccc(Cl)cc32)SC1=S [FX1] as the compound, how does the aqueous solubility [1] read?
The aqueous solubility was “poor aqueous solubility”.

And the “affinity compared with natural ligand (SMRT)” value (BCL6)?
Its value is “higher affinity than its natural ligand (SMRT)”.

What about the “total titer of plasma pan IgG and IgM vs vehicle” value (SRBC-vaccinated mice [2]) of the same compound?
Its value is “no difference”.

What about the “SRBC-specific IgM and IgG1 vs vehicle” value (SRBC-vaccinated mice [3]) of the same compound?
The value was “Lower”.

And the lymphoid hyperplasia (rhesus macaque)?
Its lymphoid hyperplasia is “reversal of lymphoid hyperplasia”.

And the “stability (T1/2) in mouse plasma” value [4]?
Its value is “significantly longer stability over AP-4-287 in mouse plasma”.

And the “GC B cells” value (SRBC-vaccinated mice [5])?
The value was “can lower GC B”.

What about the “frequency of CD4+ Tfh within GCs” value (SRBC-vaccinated mice [5]) of the same compound?
The value was “did not reduce”.

And the “T1/2 in human plasma” value [6]?
The value was 3.29 h.
